The source of these data is BindingDB's records for doi:10.1021/jm950541c (Georgia Institute of Technology, 1996).

What is called Ki is a measure of affinity in units of concentration, obtained from inhibition or displacement.

The target in the assay is T1, Calpain-2 catalytic subunit (Homo sapiens, UniProt P17655).
T1 sequence (P17655 whole entry): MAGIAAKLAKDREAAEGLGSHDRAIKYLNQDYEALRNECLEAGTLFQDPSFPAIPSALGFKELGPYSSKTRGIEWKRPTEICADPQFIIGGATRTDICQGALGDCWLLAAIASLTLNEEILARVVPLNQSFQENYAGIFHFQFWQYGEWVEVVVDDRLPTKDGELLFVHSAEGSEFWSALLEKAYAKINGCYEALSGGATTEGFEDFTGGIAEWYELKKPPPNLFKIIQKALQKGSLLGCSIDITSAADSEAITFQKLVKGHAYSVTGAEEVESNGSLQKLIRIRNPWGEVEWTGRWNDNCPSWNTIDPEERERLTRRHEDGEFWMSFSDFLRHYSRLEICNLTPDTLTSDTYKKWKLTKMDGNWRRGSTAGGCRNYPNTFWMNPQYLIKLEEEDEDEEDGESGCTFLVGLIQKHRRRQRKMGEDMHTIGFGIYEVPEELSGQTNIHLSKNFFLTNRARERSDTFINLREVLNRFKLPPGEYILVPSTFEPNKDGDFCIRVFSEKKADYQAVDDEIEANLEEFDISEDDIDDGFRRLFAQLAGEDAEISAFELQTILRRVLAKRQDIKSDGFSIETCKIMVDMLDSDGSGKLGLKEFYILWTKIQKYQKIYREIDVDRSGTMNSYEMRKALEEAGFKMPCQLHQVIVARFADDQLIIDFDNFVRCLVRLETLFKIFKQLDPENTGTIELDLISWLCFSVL
Nature of the assay: Compound was evaluated for the inhibition of Cysteine protease Calpain 2. In outline: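 Calpain assay in 25 mM Tris, pH 8.0, with 10 mM CaCl₂ and 5% DMSO. Suc-Leu-AMC hydrolysis was read as initial velocity (t = 30-60 s) after a 30 s delay, at room temperature. Five or more inhibitor concentrations (not above 2 × K_obs) were used at two fixed substrate levels. Ki came from Dixon plots (1/v vs I) averaged over triplicates.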
The molecule `CC(C)CC(NC(=O)OCc1ccccc1)C(=O)NC(Cc1ccccc1)C(=O)C(=O)NCc1ccccn1` (centres undefined) [(1-{1-Benzyl-2-oxo-2-[(pyridin-2-ylmethyl)-carbamoyl]-ethylcarbamoyl}-3-methyl-butyl)-carbamic acid benzyl ester] registered a Ki of 270 nM.
Then `CC(C)CC(NC(=O)OCc1ccccc1)C(=O)NC(Cc1ccccc1)C(=O)C(=O)NCc1ccc2ccccc2n1` (centres undefined) [(1-{1-Benzyl-2-oxo-2-[(quinolin-2-ylmethyl)-carbamoyl]-ethylcarbamoyl}-3-methyl-butyl)-carbamic acid benzyl ester], with 23 nM.
The molecule `CCC(NC(=O)C(CC(C)C)NC(=O)OCc1ccccc1)C(=O)C(=O)NCCc1c[nH]c2ccccc12` (centres undefined) [(1-{1-[2-(1H-Indol-3-yl)-ethylaminooxalyl]-propylcarbamoyl}-3-methyl-butyl)-carbamic acid benzyl ester] registered a Ki of 50 nM.
The result for `CCC(NC(=O)C(CC(C)C)NC(=O)OCc1ccccc1)C(=O)C(=O)NCC(O)c1ccc(OCc2ccccc2)c(OCc2ccccc2)c1` (centres undefined) [(1-{1-[2-(3,4-Bis-benzyloxy-phenyl)-2-hydroxy-ethylaminooxalyl]-propylcarbamoyl}-3-methyl-butyl)-carbamic acid benzyl ester] reads 100 nM.
The result for `CCC(NC(=O)C(CC(C)C)NC(=O)OCc1ccccc1)C(=O)C(=O)NCCc1cccc(OC)c1` (centres undefined) [(1-{1-[2-(3-Methoxy-phenyl)-ethylaminooxalyl]-propylcarbamoyl}-3-methyl-butyl)-carbamic acid benzyl ester] reads 86 nM.
The result for `CCC(NC(=O)C(CC(C)C)NC(=O)OCc1ccccc1)C(=O)C(=O)NCC(O)c1ccc(OCc2ccccc2)cc1` (centres undefined) [(1-{1-[2-(4-Benzyloxy-phenyl)-2-hydroxy-ethylaminooxalyl]-propylcarbamoyl}-3-methyl-butyl)-carbamic acid benzyl ester] reads 120 nM.
In turn, `CCC(NC(=O)C(CC(C)C)NC(=O)OCc1ccccc1)C(=O)C(=O)NCC(O)c1ccc(N(C)C)cc1` (centres undefined) [(1-{1-[2-(4-Dimethylamino-phenyl)-2-hydroxy-ethylaminooxalyl]-propylcarbamoyl}-3-methyl-butyl)-carbamic acid benzyl ester] displayed a Ki of 410 nM.
`CCC(NC(=O)C(CC(C)C)NC(=O)OCc1ccccc1)C(=O)C(=O)NCCc1ccc(O)cc1` (centres undefined) [(1-{1-[2-(4-Hydroxy-phenyl)-ethylaminooxalyl]-propylcarbamoyl}-3-methyl-butyl)-carbamic acid benzyl ester] came in with a Ki of 60 nM.
In turn, `CCC(NC(=O)C(CC(C)C)NC(=O)OCc1ccccc1)C(=O)C(=O)NCCc1ccc(OC)cc1` (centres undefined) [(1-{1-[2-(4-Methoxy-phenyl)-ethylaminooxalyl]-propylcarbamoyl}-3-methyl-butyl)-carbamic acid benzyl ester] had a Ki of 46 nM.
As for `CCC(NC(=O)C(CC(C)C)NC(=O)OCc1ccccc1)C(=O)C(=O)NCC(O)c1cccc(Oc2ccccc2)c1` (centres undefined) [(1-{1-[2-Hydroxy-2-(3-phenoxy-phenyl)-ethylaminooxalyl]-propylcarbamoyl}-3-methyl-butyl)-carbamic acid benzyl ester], the affinity, expressed as Ki, was 590 nM.
In turn, `CCC(NC(=O)C(CC(C)C)NC(=O)OCc1ccccc1)C(=O)C(=O)NCC(O)c1cccc(C(F)(F)F)c1` (centres undefined) [(1-{1-[2-Hydroxy-2-(3-trifluoromethyl-phenyl)-ethylaminooxalyl]-propylcarbamoyl}-3-methyl-butyl)-carbamic acid benzyl ester] came in with a Ki of 180 nM.
Then `CCC(NC(=O)C(CC(C)C)NC(=O)OCc1ccccc1)C(=O)C(=O)NCC(O)c1ccc(Oc2ccccc2)cc1` (centres undefined) [(1-{1-[2-Hydroxy-2-(4-phenoxy-phenyl)-ethylaminooxalyl]-propylcarbamoyl}-3-methyl-butyl)-carbamic acid benzyl ester], with 290 nM.
The molecule `CCC(NC(=O)C(CC(C)C)NC(=O)OCc1ccccc1)C(=O)C(=O)NCCc1cccn1C` (centres undefined) [(3-Methyl-1-{1-[2-(1-methyl-1H-pyrrol-2-yl)-ethylaminooxalyl]-propylcarbamoyl}-butyl)-carbamic acid benzyl ester] had a Ki of 76 nM.
Then `CCNC(=O)C(=O)C(CC)NC(=O)C(CC(C)C)NC(=O)c1ccco1` (centres undefined) [Furan-2-carboxylic acid [1-(1-ethylaminooxalyl-propylcarbamoyl)-3-methyl-butyl]-amide], with 580 nM; and `CCNC(=O)C(=O)C(CC)NC(=O)C(CC(C)C)NC(=O)c1nccc2ccccc12` (centres undefined) [Isoquinoline-1-carboxylic acid [1-(1-ethylaminooxalyl-propylcarbamoyl)-3-methyl-butyl]-amide], with 110 nM.
For the molecule `CCNC(=O)C(=O)C(CC)NC(=O)C(CC(C)C)NC(=O)N1CCOCC1` (centres undefined) [Morpholine-4-carboxylic acid [1-(1-ethylaminooxalyl-propylcarbamoyl)-3-methyl-butyl]-amide], the Ki is 9900 nM.
In turn, `CCNC(=O)C(=O)C(CC)NC(=O)C(CC(C)C)NC(=O)c1cccnc1` (centres undefined) [N-[1-(1-Ethylaminooxalyl-propylcarbamoyl)-3-methyl-butyl]-nicotinamide] had a Ki of 830 nM.
On to `CCNC(=O)C(=O)C(CC)NC(=O)C(CC(C)C)NC(=O)c1cnccn1` (centres undefined) [Pyrazine-2-carboxylic acid [1-(1-ethylaminooxalyl-propylcarbamoyl)-3-methyl-butyl]-amide], for which the Ki is 480 nM.
Then `CCNC(=O)C(=O)C(CC)NC(=O)C(CC(C)C)NC(=O)c1ccc2ccccc2n1` (centres undefined) [Quinoline-2-carboxylic acid [1-(1-ethylaminooxalyl-propylcarbamoyl)-3-methyl-butyl]-amide], with 300 nM; and `CNC(=O)C(=O)C(Cc1ccccc1)NC(=O)C(CC(C)C)NC(=O)OCc1ccccc1` (centres undefined) [[1-(1-Benzyl-2-methylcarbamoyl-2-oxo-ethylcarbamoyl)-3-methyl-butyl]-carbamic acid benzyl ester], with 150 nM.
Then `CC(C)CC(NC(=O)OCc1ccccc1)C(=O)NC(Cc1ccccc1)C(=O)C(=O)NCCNC(=O)CCCC[C@@H]1SC[C@@H]2NC(=O)N[C@@H]21` (stereo partly drawn) [[1-(1-Benzyl-2-oxo-2-{2-[5-((3aR,6S,6aS)-2-oxo-hexahydro-thieno[3,4-d]imidazol-6-yl)-pentanoylamino]-ethylcarbamoyl}-ethylcarbamoyl)-3-methyl-butyl]-carbamic acid benzyl ester], with 160 nM.
Take `CC(C)CC(NC(=O)OCc1ccccc1)C(=O)NC(Cc1ccccc1)C(=O)C(=O)NCC(O)c1cccc(Oc2ccc(Cl)c(Cl)c2)c1` (centres undefined) [[1-(1-Benzyl-2-{2-[3-(3,4-dichloro-phenoxy)-phenyl]-2-hydroxy-ethylcarbamoyl}-2-oxo-ethylcarbamoyl)-3-methyl-butyl]-carbamic acid benzyl ester]: the affinity, expressed as Ki, was 120 nM.
Molecule `CC(C)CC(NC(=O)OCc1ccccc1)C(=O)NC(Cc1ccccc1)C(=O)C(=O)NCC(O)c1cccc(Oc2cccc(C(F)(F)F)c2)c1` (centres undefined) [[1-(1-Benzyl-2-{2-hydroxy-2-[3-(3-trifluoromethyl-phenoxy)-phenyl]-ethylcarbamoyl}-2-oxo-ethylcarbamoyl)-3-methyl-butyl]-carbamic acid benzyl ester] displayed a Ki of 450 nM.
Turning to `CCC(NC(=O)C(CC(C)C)NC(=O)OCc1ccccc1)C(=O)C(=O)NCc1ccccc1` (centres undefined) [[1-(1-Benzylaminooxalyl-propylcarbamoyl)-3-methyl-butyl]-carbamic acid benzyl ester], the Ki is 350 nM.
Then `CCC(NC(=O)C(CC(C)C)NC(=O)OCc1ccccc1)C(=O)C(=O)NCC(O)c1cccc(Oc2cccc(C(F)(F)F)c2)c1` (centres undefined) [[1-(1-{2-Hydroxy-2-[3-(3-trifluoromethyl-phenoxy)-phenyl]-ethylaminooxalyl}-propylcarbamoyl)-3-methyl-butyl]-carbamic acid benzyl ester], with 280 nM; and `CCC(NC(=O)C(CC(C)C)NC(=O)OCc1ccccc1)C(=O)C(=O)NCC(O)c1cccc(Oc2ccc(Cl)c(Cl)c2)c1` (centres undefined) [[1-(1-{2-[3-(3,4-Dichloro-phenoxy)-phenyl]-2-hydroxy-ethylaminooxalyl}-propylcarbamoyl)-3-methyl-butyl]-carbamic acid benzyl ester], with 120 nM; and `CCC(NC(=O)C(CC(C)C)NC(=O)OCc1ccccc1)C(=O)C(=O)NC` (centres undefined) [[3-Methyl-1-(1-methylaminooxalyl-propylcarbamoyl)-butyl]-carbamic acid benzyl ester], with 83 nM.
`CCC(NC(=O)C(CC(C)C)NC(=O)OCc1ccccc1)C(=O)C(=O)NCCNC(=O)CCCC[C@@H]1SC[C@@H]2NC(=O)N[C@@H]21` (stereo partly drawn) [[3-Methyl-1-(1-{2-[5-((3aR,6S,6aS)-2-oxo-hexahydro-thieno[3,4-d]imidazol-6-yl)-pentanoylamino]-ethylaminooxalyl}-propylcarbamoyl)-butyl]-carbamic acid benzyl ester] registered a Ki of 280 nM.
For `CCOC(CNC(=O)C(=O)C(CC)NC(=O)C(CC(C)C)NC(=O)OCc1ccccc1)OCC` (centres undefined) [{1-[1-(2,2-Diethoxy-ethylaminooxalyl)-propylcarbamoyl]-3-methyl-butyl}-carbamic acid benzyl ester], affinity was put at a Ki of 160 nM.
